ChEMBL document CHEMBL4414663, “Pyrazole-4-Carboxamide (YW2065): A Therapeutic Candidate for Colorectal Cancer via Dual Activities of Wnt/β-Catenin Signaling Inhibition and AMP-Activated Protein Kinase (AMPK) Activation” (J Med Chem, 2019)
Activity calls are given as the source filed them. The rule behind the calls is not given here.

How the values were obtained:
[1] = Inhibition of Wnt/beta-Catenin signaling (unknown origin) expressed in recombinant human Wnt-3a-induced Wnt-HEK293 cells incubated for 24 hrs by luciferase reporter gene assay; type: cell-based
In short: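 Stably transfected Wnt-HEK293 cells, 2000/well in DMEM + 10% FBS, incubated overnight at 37 °C. Compounds pin-transferred, then recombinant human Wnt-3a added (200 ng/mL stock); unstimulated control wells received medium. After 24 h at 37 °C, ONE-Glo luminescence read after 30 min at room temperature; CellTiter-Fluor viability read in parallel. IC50 reported as mean ± SD of three independent experiments.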

SW480 [2] = assay: Growth inhibition of human SW480 cells by Cell-titer-fluor reagent based assay; type: functional
SW480 [3] = assay: Growth inhibition of human SW480 cells at 50 uM by Cell-titer-fluor reagent based assay relative to control; type: functional; details: read-out: GI
Homo sapiens [4] = species: Homo sapiens; assay: Potency index, ratio of IC50 for pyrvinium to test compound for inhibition of Wnt/beta-Catenin signaling (unknown origin) expressed in recombinant human Wnt-3a-induced Wnt-HEK293 cells incubated for 24 hrs by luciferase reporter gene assay; type: cell-based
Homo sapiens [5] = species: Homo sapiens; assay: Potency index, ratio of IC50 for XAV939 to test compound for inhibition of Wnt/beta-Catenin signaling (unknown origin) expressed in recombinant human Wnt-3a-induced Wnt-HEK293 cells incubated for 24 hrs by luciferase reporter gene assay; type: cell-based
Homo sapiens [6] = species: Homo sapiens; assay: Inhibition of Wnt/beta-Catenin signaling (unknown origin) expressed in recombinant human Wnt-3a-induced Wnt-HEK293 cells assessed as increase in beta-catenin degradation at 1 uM by Western blot analysis; type: cell-based
[7] = target: AMP-activated protein kinase, AMPK (Homo sapiens) (UniProt P54646+O43741+P54619+Q9UGJ0+Q9Y478+Q13131+Q9UGI9); assay: Activation of AMPK in HEK293 cells over-expressing Axin-1 assessed as increase in AMPK phosphorylation at T172 residue at 10 uM incubated for 24 hrs by Western blot analysis; type: cell-based

SMILES | IC50 [1] [nM] | GI50 (SW480 [2]) [nM] | inhibition of growth at 50 µM (SW480 [3]) [%] | other results
Cc1ccccc1-n1nc(C(=O)Nc2ccc3ccccc3n2)cc1C | 250 | – | – | –
CCc1ccccc1-n1ncc(C(=O)Nc2cc3ccccc3cn2)c1C | > 1000 | – | – | –
Cc1c(C(=O)Nc2ccc3ccccc3n2)cnn1-c1cccc(Cl)c1F | 14 | 9000 | > 50 | –
O=C(Nc1ccc2ccccc2n1)c1nn(-c2ccccc2)c2c1CCCC2 | 260 | – | – | –
O=C(Nc1ccc2ccccc2n1)c1cnn(-c2ccccc2)c1Cl | 29 | – | – | –
O=C(Nc1ccc2ccccc2n1)c1cnn(-c2ccccc2)c1Br | 3.7 | – | – | –
Cc1c(C(=O)Nc2ccc3ccccc3n2)cnn1-c1ccccc1 | 2.2 | 23900 | > 50 | Ratio IC50 (Homo sapiens [4]): > 300; Ratio IC50 (Homo sapiens [5]): > 200
CN(C)c1c(C(=O)Nc2ccc3ccccc3n2)cnn1-c1ccccc1 | 6 | – | – | –
CCc1c(C(=O)Nc2ccc3ccccc3n2)cnn1-c1ccccc1 | 1.7 | – | – | –
Cc1cccc(C)c1-n1ncc(C(=O)Nc2ccc3ccccc3n2)c1C | 26 | 7200 | > 50 | –
Cc1cccnc1-n1ncc(C(=O)Nc2ccc3ccccc3n2)c1C | 2.2 | – | – | –
O=C(Nc1ccc2ccccc2n1)c1nn(-c2ccccc2)c2c1CCC2 | 140 | – | – | –
Cc1cc(C(=O)Nc2ccc3ccccc3n2)nn1-c1ccccc1 | 637 | – | – | –
CCc1ccccc1-n1nc(C(=O)Nc2ccc3ccccc3n2)cc1C | 67 | – | – | –
Cc1c(C(=O)Nc2ccc3ccccc3n2)cnn1-c1c(F)cccc1F | 1.6 | – | – | –
Cc1cc(/C=C/c2ccc3cc(N(C)C)ccc3[n+]2C)c(C)n1-c1ccccc1 [PYRVINIUM] | 750 | 3700 | – | inhibition (Homo sapiens [6]): Active
Cc1c(C(=O)Nc2ccc3ccccc3n2)cnn1-c1ccc(F)cc1F | 16 | – | – | –
Cc1c(C(=O)Nc2ccc3ccccc3n2)cnn1-c1c(F)cccc1Br | 3.2 | 3900 | > 50 | –
Cc1ccccc1-n1nnc(C(=O)Nc2ccc3ccccc3n2)c1C | – | – | – | Activity [7]: Active; inhibition (Homo sapiens [6]): Active
Cc1ccc(C)c(-n2ncc(C(=O)Nc3ccc4ccccc4n3)c2C)c1 | 14 | 24600 | > 50 | –
CCc1ccccc1-n1ncc(C(=O)Nc2ccc3ccccc3n2)c1C | 1.2 | 9700 | > 50 | –
CCc1ccccc1-n1ncc(C(=O)Nc2ccc3ccccc3c2)c1C | > 1000 | – | – | –
CCc1ccccc1-n1ncc(C(=O)Nc2cccc(C)n2)c1C | 380 | – | – | –
Oc1nc(-c2ccc(C(F)(F)F)cc2)nc2c1CSCC2 | 450 | > 50000 | – | –
Cc1c(C(=O)Nc2ccc3ccccc3n2)cnn1-c1ccccc1F | 0.92 | 33300 | > 50 | –
CC(C)c1c(C(=O)Nc2ccc3ccccc3n2)cnn1-c1ccccc1 | 15 | 17300 | > 50 | –
